Test results taken from ChEMBL document CHEMBL3085749, “Design, optimization, and biological evaluation of novel keto-benzimidazoles as potent and selective inhibitors of phosphodiesterase 10A (PDE10A)” (J Med Chem, 2013).

Columns and labels:
Format in all cases: ADME, organism-based
[1] = Oral bioavailability in Sprague-Dawley rat at 5 mg/kg by LC-MS/MS analysis; settings: in vivo
[2] = AUC in Sprague-Dawley rat at 5 mg/kg, po by LC-MS/MS analysis; design: dose 5 mg/kg, route oral; settings: plasma
[3] = AUC in Sprague-Dawley rat at 2 mg/kg, iv by LC-MS/MS analysis; design: dose 2 mg/kg, route intravenous; settings: plasma
[4] = Volume of distribution at steady state in Sprague-Dawley rat at 2 mg/kg, iv by LC-MS/MS analysis; design: dose 2 mg/kg, route intravenous; settings: in vivo, read-out: Vdss
[5] = Oral bioavailability in Sprague-Dawley rat at 10 mg/kg by LC-MS/MS analysis; settings: in vivo
Procedure, shortened: (§1)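 Fed male Sprague−Dawley rats. Vehicle for iv was 100% DMSO; for po and ip it was 1% Tween and 2% HPMC with methanesulfonic acid, pH 2.2. Reported parameters are Cl (L/h/kg), Vss (L/kg), AUC (μM·h), T1/2 (h) and %F.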

[6] = AUC in Sprague-Dawley rat at 10 mg/kg, po by LC-MS/MS analysis; design: dose 10 mg/kg, route oral; settings: plasma; procedure, shortened: as §1

bioavailability [1] [%] | AUC [2] [µM·h] | AUC [3] [µM·h] | Vd [4] [L/kg] | bioavailability [5] [%] | AUC [6] [µM·h] | SMILES
56 | 79.2 | 62.1 | 0.165 |  |  | CC(=O)N1CCN(c2nccnc2Oc2ccc(C(=O)c3nc4ccccc4[nH]3)cc2)CC1
 |  | 4.5 | 1.28 | 52 | 11.7 | O=C(c1ccc(Oc2nccnc2N2CCC(O)CC2)cc1)c1nc2ccccc2[nH]1
